Laboratory results: ChEMBL document CHEMBL5380804, “Discovery of 2-(3-Benzamidopropanamido)thiazole-5-carboxylate Inhibitors of the Kinesin HSET (KIFC1) and the Development of Cellular Target Engagement Probes” (J Med Chem, 2023)
pIC50, pKd: −log10 of the molar value. One block for each compound: values may come before it.

Legend:
[1] = target: T1, Kinesin-like protein KIFC1 (Homo sapiens, UniProt Q9BW19); assay: Binding affinity to N-terminal His-tagged full length recombinant human HSET assessed as dissociation constant incubated for 3 hrs in presence of 70 ug/ml of microtubules by fluorescence polarization assay
T1 sequence (Q9BW19 whole entry): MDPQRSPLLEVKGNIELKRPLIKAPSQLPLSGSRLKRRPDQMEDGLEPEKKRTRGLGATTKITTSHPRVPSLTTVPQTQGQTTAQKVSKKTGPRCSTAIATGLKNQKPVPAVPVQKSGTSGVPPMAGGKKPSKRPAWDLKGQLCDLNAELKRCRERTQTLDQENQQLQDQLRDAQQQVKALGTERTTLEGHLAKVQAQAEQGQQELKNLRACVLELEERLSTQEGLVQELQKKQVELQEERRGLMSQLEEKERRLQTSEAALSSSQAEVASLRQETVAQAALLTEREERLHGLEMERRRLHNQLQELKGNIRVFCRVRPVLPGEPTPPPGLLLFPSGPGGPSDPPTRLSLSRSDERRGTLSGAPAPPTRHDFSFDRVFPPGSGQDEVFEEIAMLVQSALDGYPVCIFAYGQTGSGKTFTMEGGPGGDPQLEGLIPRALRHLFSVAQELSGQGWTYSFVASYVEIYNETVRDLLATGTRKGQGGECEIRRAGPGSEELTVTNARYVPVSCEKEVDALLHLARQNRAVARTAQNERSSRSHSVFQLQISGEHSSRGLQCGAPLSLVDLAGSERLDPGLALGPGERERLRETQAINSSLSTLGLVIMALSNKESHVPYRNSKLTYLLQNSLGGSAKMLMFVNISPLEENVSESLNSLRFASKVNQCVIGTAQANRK
Summary of the method: (§1)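 Full-length human N-His HSET titrated from 2000 to 0.5 nM. Preincubated 10 min with paclitaxel-stabilized preformed microtubules or reconstitution buffer, then added to 2.5 nM sulfoCy5 probe. Buffer: 20 mM HEPES pH 7.5, 200 mM NaCl, 10 mM MgCl2, 1 mM TCEP, 0.1 mM Triton X-100, 5% glycerol.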

[2] = target: T1, Kinesin-like protein KIFC1; assay: Binding affinity to N-terminal His-tagged full length recombinant human HSET assessed as dissociation constant incubated for 3 hrs in presence of 7 ug/ml of microtubules by fluorescence polarization assay; summary of the method: as §1
[3] = target: T1, Kinesin-like protein KIFC1; assay: Displacement of FP-Probe from N-terminal His-tagged full length recombinant human HSET incubated for 2 hrs by fluorescence polarization based competitive binding assay
Summary of the method: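 Competitive FP assay with 400 nM full-length human N-His HSET and 2.5 nM sulfoCy5 probe in 20 mM HEPES pH 7.5, 200 mM NaCl, 10 mM MgCl2, 1 mM TCEP, 0.1 mM Triton X-100, 5% glycerol. 11-point compound series from 100 to 0.001 μM final.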

[4] = target: T2, Kinesin-like protein KIFC1 (Homo sapiens) (UniProt Q9BW19); assay: Displacement of CCT369834 probe from HSET in human DLD-1 cells assessed as decrease in localization of CCT369834 probe at 0.1 to 10 uM incubated for 45 mins by DAPI staining immunofluorescence analysis; format: cell-based; settings: dose 0.1-10 µM
T2 sequence (whole entry): T1 sequence (Q9BW19 whole entry)
Summary of the method: (§2)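 Target engagement in DLD1 4N cells, with HSET-knockout DLD1 as negative control. Cells pretreated 2 h with 8 μM pro-TAME, then given 3 μM TCO probe alone or with competitor plus 8 μM MG-132 in 1% FBS medium for 45 min. Washed, PFA-fixed, then 400 nM tetrazine-Cy5 for 10 min. Stained for pericentrin, KIFC1 and DAPI, followed by confocal 3D segmentation of mitotic poles. Cy5/KIFC1 pole intensity ratio, with KO signal subtracted, normalized to probe-alone control; n > 100 cells per replicate, two replicates per concentration.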

[5] = target: T2, Kinesin-like protein KIFC1 (Homo sapiens); assay: Displacement of CCT369834 probe from HSET in human DLD-1 cells assessed as decrease in localization of CCT369834 probe at 0.1 to 10 uM incubated for 45 mins by Alexa-488 fluorophore staining immunofluorescence analysis; format: cell-based; settings: dose 0.1-10 µM; summary of the method: as §2
[6] = target: T2, Kinesin-like protein KIFC1 (Homo sapiens); assay: Displacement of CCT369834 probe from HSET in human DLD-1 cells assessed as decrease in localization of CCT369834 probe at 0.1 to 10 uM incubated for 45 mins by TZ-Cy5 staining immunofluorescence analysis; format: cell-based; settings: dose 0.1-10 µM; summary of the method: as §2
[7] = target: T2, Kinesin-like protein KIFC1 (Homo sapiens); assay: Inhibition of N-terminal His-tagged full length recombinant human HSET assessed as inhibition of microtubule-stimulated ATPase activity incubated for 10 mins in presence of ultra-ATP by ADP-Glo kinase assay relative to control
[8] = target: T2, Kinesin-like protein KIFC1 (Homo sapiens); assay: Binding affinity to HSET in human DLD-1 assessed as fold increase in signal at 3 uM incubated for 45 mins by Alexa-488 fluorophore staining immunofluorescence analysis; format: cell-based
Summary of the method: (§3)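 DLD1 4N cells and CRISPR HSET-knockout DLD1 cells pretreated 2 h with 8 μM pro-TAME, then 45 min with 3 μM TCO click probe plus 8 μM MG-132 in DMEM/1% FBS. After washes, fixed in 4% PFA and reacted with 400 nM tetrazine-Cy5 for 10 min at room temperature. Stained for pericentrin, KIFC1 (Alexa-488) and DAPI; confocal 40× imaging; signal expressed relative to tetrazine-Cy5 alone.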

[9] = target: T2, Kinesin-like protein KIFC1 (Homo sapiens); assay: Binding affinity to HSET in human DLD-1 with HSET knockout assessed as fold increase in signal at 3 uM incubated for 45 mins by Alexa-488 fluorophore staining immunofluorescence analysis; format: cell-based; summary of the method: as §3

SMILES: CCOC(=O)c1sc(NC(=O)CCNC(=O)c2cccc(-c3noc(C)n3)c2)nc1C
pIC50 [3]: 6.96

SMILES: CCCOC(=O)c1sc(NC(=O)C[C@H](CCCN(C)C)NC(=O)c2cccc(-c3noc(C)n3)c2)nc1C
Activity [4]: Dose-Dependent Effect
Activity [5]: Dose-Dependent Effect
Activity [6]: Dose-Dependent Effect

SMILES: CCOC(=O)c1sc(NC(=O)CCNC(=O)c2ccccc2)nc1C
inhibition [7]: 47%

Further lines, results first:

pKd [1]: 6.48
pKd [2]: 6.50
SMILES: CCCOC(=O)c1sc(NC(=O)C[C@H](CCCNC(=O)CCCCC[N+]2=C(/C=C/C=C/C=C3/N(C)c4ccc(S(=O)(=O)O)cc4C3(C)C)C(C)(C)c3cc(S(=O)(=O)O)ccc32)NC(=O)c2cccc(-c3noc(C)n3)c2)nc1C

inhibition [7]: 47%
SMILES: CCOC(=O)c1sc(NC(=O)CCNC(=O)C2CCCC(C)C2)nc1C (stereo not given)

fold change (FC) [8]: 14
fold change (FC) [9]: 7
SMILES: CCCOC(=O)c1sc(NC(=O)C[C@H](CCCN(C)CC#CCNC(=O)O[C@@H]2CC/C=C/CCC2)NC(=O)c2cccc(-c3noc(C)n3)c2)nc1C
